TAAR1 ag: agonists of human TAAR1. Q96RJ0. CHO RD-HGA16 TAAR1, Fluo-8 calcium fluorescence; vehicle wells 0%, saturating PEA agonist 100%. activation, % at 3 µM. hit rate 0.99% among 360,000;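 active means activation above the mean activation of all test compounds in the run plus 3 SD, cut at about 38% in these data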
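System: CHO-derived RD-HGA16 cells with stable Gα16 and human TAAR1. Times: 17-24 h plating, Fluo-8 75 min 37 °C, 30 min RT. Measured by: calcium-sensitive Fluo-8 signal, excitation 470-495, emission 515-575 nm. Read-out basis: % activation relative to PEA EC100 response. Control set: DMSO and PEA EC100. Repeats: no replicates (n 1).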
OXTR potentiate: human OXTR potentiation; CHO-OTR cells, Fluo-8 calcium fluorescence, potentiator mode; 0% = oxytocin EC15, 100% = EC100; P30559; hit rate 0.061% among 320,000; AID 2445; activation, % at 3 µM;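 active means activation above that plate's cutoff, the mean activation of tested compounds plus 3 SD, cut at about 6.6% in these data, passing the limit was not always enough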;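 further: 100% uses oxytocin at 75 nM as the full agonist control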
Target sequence (P30559 whole entry, looked up): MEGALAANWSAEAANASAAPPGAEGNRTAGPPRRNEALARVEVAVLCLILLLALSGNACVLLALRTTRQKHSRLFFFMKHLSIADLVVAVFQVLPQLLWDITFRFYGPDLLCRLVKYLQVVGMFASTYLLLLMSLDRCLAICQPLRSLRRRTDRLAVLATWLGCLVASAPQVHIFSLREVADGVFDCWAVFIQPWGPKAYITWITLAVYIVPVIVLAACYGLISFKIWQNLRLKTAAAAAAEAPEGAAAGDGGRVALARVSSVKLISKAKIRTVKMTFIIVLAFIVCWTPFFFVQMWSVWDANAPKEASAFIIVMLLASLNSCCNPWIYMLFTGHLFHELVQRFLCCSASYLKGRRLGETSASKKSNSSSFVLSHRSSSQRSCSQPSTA
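assay system = CHO-OTR cells, human receptor | schedule = compound 6 min at room temperature before oxytocin, 100 s read | detection = Fluo-8 intracellular calcium fluorescence, ex 470-495, em 515-575 nm | evaluation = normalized max/min fluorescence ratio, % activation | control set = EC15 oxytocin alone as 0%, 75 nM oxytocin (EC100) as 100%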
TAAR1 antag: antagonists of human TAAR1; Q96RJ0; CHO RD-HGA16 TAAR1, Fluo-8 calcium fluorescence, antagonist; inhibition, % at 3 µM; hit rate 1.5% among 360,000;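 active means inhibition above a per-plate cutoff, the mean inhibition of test compounds on that plate plus 3 SD, cut at about 49% in these data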;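 further: 0% = DMSO plus EC80 beta-PEA response and 100% = DMSO alone without agonist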
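System: CHO RD-HGA16 cells bearing hTAAR1. Reagent: EC80 β-phenethylamine stimulus. Schedule: seeding 17-24 h prior, 75-min 37 °C, 30-min RT dye loading. Signal: Fluo-8 intracellular calcium dye fluorescence, real-time kinetic reads. Read-out: % inhibition from peak post-agonist over basal fluorescence ratio. Benchmarks: vehicle wells and EC80 agonist wells. Replicates: n of 1.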
OXTR agonist: human OXTR agonism; P30559; CHO-OTR cells, Fluo-8 calcium fluorescence; normalized: DMSO 0%, oxytocin 100%; activation, % at 3 µM; hit rate 0.32% among 320,000;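 active means activation above the mean of all tested compounds plus 3 SD, cutoff set per screening run, cut at about 20% in these data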;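 further: peak over basal fluorescence ratio from a 100 s FLIPR kinetic read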
V1aR counter: activates human V1a receptor in oxytocin agonist counter-screen; hit rate 0.25% among 320,000; activation, % at 3 µM; CHO-V1R cells, Fluo-8 calcium fluorescence, agonist mode; 0% DMSO, 100% 3 nM vasopressin; P37288; AID 2797;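 active means activation above the mean activation of all tested compounds plus 3 SD, per screening run, cut at about 20% in these data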;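 further: signal is peak over basal fluorescence ratio across a 100 second FLIPR read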
Numbers without * were called inactive. Shown are actives, neighbours in structure and some others; about 2.3% of the full set was active somewhere.

CC(=O)N1CCN(c2ccccc2NC(=O)c2cc3ccccc3o2)CC1 was read as TAAR1 ag 10.0, OXTR potentiate -4.0, TAAR1 antag 52.3*, OXTR agonist 1.6 and V1aR counter 1.7.
CCOc1ccc(-c2[nH]ncc2Oc2ccccc2OCC)c(O)c1 was read as TAAR1 ag 17.3, OXTR potentiate -16.5, TAAR1 antag 49.4*, OXTR agonist 3.9 and V1aR counter 4.2.
CN1CCN(C(=O)/C(=C/c2cccs2)NC(=O)c2ccco2)CC1 was read as TAAR1 ag 3.8, OXTR potentiate -1.1, TAAR1 antag 0.5, OXTR agonist 0.3 and V1aR counter 0.4.
CCOC(=O)CNC(=O)CNC(=O)c1nn(-c2ccc(OC)c(OC)c2)c(=O)c2ccccc12 was read as TAAR1 ag 5.2, OXTR potentiate 0.4, TAAR1 antag -5.2, OXTR agonist 0.5 and V1aR counter -0.1.
Screening CN(C)C(=O)c1cc(C(=O)Cc2ccccc2)c[nH]1 returned TAAR1 ag 1.0, OXTR potentiate -17.4, TAAR1 antag -2.8, OXTR agonist 2.4 and V1aR counter 1.9.
For O=C(COC(=O)C1CCC1)Nc1ccc(Cl)cn1 the results were TAAR1 ag 1.3, OXTR potentiate -3.9, TAAR1 antag -15.2, OXTR agonist 2.2 and V1aR counter 4.8.
For O=C(Nc1ccccc1Cl)c1ccccc1CC(O)(c1ccccc1)c1ccccc1 the results were TAAR1 ag 2.2 and TAAR1 antag 53.8*.
Screening Cc1ccc(C)c(OCC(=O)N/N=C/c2c(C)nn(-c3ccccc3)c2Cl)c1 returned TAAR1 ag 10.7, OXTR potentiate -7.0, TAAR1 antag 53.2*, OXTR agonist -0.6 and V1aR counter 0.2.
`CCc1ccc2c(c1)Sc1ccccc1CC2N1CCN(C)CC1` (stereo not drawn) gave TAAR1 ag 43.2*, OXTR potentiate -9.2, TAAR1 antag 9.6, OXTR agonist 14.1 and V1aR counter 7.2.
COc1ccc(OC)c(CCNC(=O)c2cccc(NC(=O)C3=C(C)OCCS3)c2)c1 was read as TAAR1 ag 9.8, OXTR potentiate -7.0, TAAR1 antag 57.0*, OXTR agonist 2.0 and V1aR counter 3.6.
`COC(=O)c1ccc(/C=C(\C#N)c2nc3ccccc3s2)cc1` gave TAAR1 ag 4.6, OXTR potentiate -9.1, TAAR1 antag 4.8, OXTR agonist 30.3* and V1aR counter 23.7*.
For Cc1c(C(=O)NCCc2ccccc2)oc2ccc(S(=O)(=O)N3CCOCC3)cc12 the results were TAAR1 ag 38.1*, OXTR potentiate -8.1, TAAR1 antag 28.9, OXTR agonist 2.5 and V1aR counter 7.0.
`Nc1cc(C(F)(F)F)ccc1NCCc1ccccn1` gave TAAR1 ag -0.1, OXTR potentiate -7.6, TAAR1 antag -21.1, OXTR agonist -0.7 and V1aR counter 0.2.
`CC(=O)c1c(C)[nH]c(C(=O)COc2cc(C)ccc2C(C)C)c1C` gave TAAR1 ag 5.9, OXTR potentiate -14.1, TAAR1 antag 72.4*, OXTR agonist 8.9 and V1aR counter 9.1.
`COc1cccc(Nc2nc(C(N)CCc3ccccc3)cs2)n1` (stereo not drawn) gave TAAR1 ag 45.0* and TAAR1 antag 22.4.
For O=S(=O)(c1ccccc1)n1cc(-c2cccc3nccn23)c2ccccc21 the results were TAAR1 ag -1.1 and TAAR1 antag -18.8.
CCn1ncc(C2=NOC(C(=O)NCCc3ccccc3)C2)c1C (stereo not drawn) was read as TAAR1 ag 61.1*, OXTR potentiate 3.9, TAAR1 antag 43.2, OXTR agonist 0.5 and V1aR counter 1.4.
Oc1ccc(/C=N/N2CCN(Cc3ccccc3)CC2)cc1 was read as TAAR1 ag 6.4, OXTR potentiate -10.2, TAAR1 antag -11.4, OXTR agonist 3.4 and V1aR counter 2.0.
`C(=N\Nc1nc(-c2cccnc2)nc2ccccc12)/c1ccccc1` gave TAAR1 ag 9.5, OXTR potentiate -1.9, TAAR1 antag 41.1, OXTR agonist -1.6 and V1aR counter -0.6.
For Cc1cc(NC(=O)OC(C)(C)C)c(-n2nnnc2C(C(=O)c2ccc3c(c2)OCO3)N2CCN(c3ccccn3)CC2)cc1C (stereo not drawn) the results were TAAR1 ag -1.3 and TAAR1 antag -7.2.
`CC(C)(C)C(=O)Nc1scc(-c2ccc(-c3ccccc3)cc2)c1C(=O)O` gave TAAR1 ag 3.9, OXTR potentiate -22.9, TAAR1 antag -1.9, OXTR agonist 25.6* and V1aR counter 38.9*.
COC(=O)C1=C(C)N(c2cccc(C)c2)C(=O)/C1=C\c1cccs1 was read as TAAR1 ag 47.8*, OXTR potentiate -7.6, TAAR1 antag -3.2, OXTR agonist -2.2 and V1aR counter -0.5.
`Cc1ccc(NC(=O)/C=C/c2ccc(S(=O)(=O)N3CCOCC3)cc2)cc1S(=O)(=O)N(C)C` gave TAAR1 ag 21.7 and TAAR1 antag 66.5*.
Screening COCC(=O)N(C)C[C@H]1Oc2cc(C#Cc3cccnc3)ccc2S(=O)(=O)N([C@H](C)CO)C[C@H]1C returned TAAR1 ag 2.0 and TAAR1 antag 1.1.
COc1ccc(CNC(=O)CSc2nc3ccc(C)cc3[nH]2)cc1OC was read as TAAR1 ag -0.2, OXTR potentiate -4.2, TAAR1 antag -23.2, OXTR agonist 0.2 and V1aR counter 1.7.
`COc1ccc(/C=N\NC(=O)c2ccc(F)cc2)cc1COc1cc(F)ccc1[N+](=O)[O-]` gave TAAR1 ag 4.4 and TAAR1 antag 53.4*.
Cc1cc(C)cc(CC(=O)N2CCC2(C)C(=O)NS(=O)(=O)c2cc(C)ccc2F)c1 (stereo not drawn) was read as TAAR1 ag 2.4 and TAAR1 antag 10.5.
For O=C(/C=C/c1c(F)cccc1Cl)N1CCc2ccccc2C1 the results were TAAR1 ag 8.5, OXTR potentiate -2.1, TAAR1 antag 2.9, OXTR agonist -2.3 and V1aR counter -0.6.
`COc1ccc(NC(=O)c2cc(-c3ccco3)nc3ccccc23)cc1S(=O)(=O)N1CCOCC1` gave TAAR1 ag 18.9, OXTR potentiate -4.5, TAAR1 antag 45.0, OXTR agonist -1.3 and V1aR counter -1.1.
`N#CC(C#N)=C1C=C2C=C(N3CCCCC3)CCC2CC1` (stereo not drawn) gave OXTR potentiate -12.4, OXTR agonist 921.0* and V1aR counter 616.8*.
Screening Cc1ccsc1CN(C)CC(=O)Nc1ccc([N+](=O)[O-])cc1Cl returned TAAR1 ag 1.9, OXTR potentiate -10.5, TAAR1 antag 51.5*, OXTR agonist -0.1 and V1aR counter 0.4.
`O=C(CSc1nnc(-c2ccc(Br)cc2)o1)Nc1cccc(C(=O)O)c1` gave TAAR1 ag 0.0, OXTR potentiate 0.8, TAAR1 antag -10.8, OXTR agonist 0.2 and V1aR counter 0.9.
`COc1ccc(OC)c(-c2c3cc(O)c(=O)cc-3oc3cc(O)c(O)cc23)c1` gave OXTR potentiate -11.6, OXTR agonist 714.8* and V1aR counter 485.5*.
